In PubChem BioAssay AID439 (The Scripps Research Institute Molecular Screening Center, 2006) one finds EC50 data, which are given here for one molecule.

The source made the active and inactive calls.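 Rule for the calls: active = compounds with EC50 at or below 10 micromolar; inactive = EC50 above 10 micromolar.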

For this assay, the target named is Sphingosine 1-phosphate receptor 3 (Homo sapiens) (UniProt Q99500). Nature of the assay: S1P3 receptor activation, EC50 – cell-based, NFAT-BLA reporter, dose response (AID 439). The note with it: S1P3 NFAT-beta-lactamase reporter cells, FRET ratio. A digest of the protocol:
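Assay system: CHO cells stably expressing human S1P3, G-alpha-16, NFAT-beta-lactamase reporter; timing: 4 h compound treatment, 37 °C; technique: beta-lactamase FRET, 460 nm versus 535 nm emission ratio; evaluation: EC50 from four-parameter fit, activity relative to 1 µM S1P; replicates: triplicate wells per compound concentration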

Sequence of Sphingosine 1-phosphate receptor 3 (Homo sapiens) (Q99500 whole entry, looked up): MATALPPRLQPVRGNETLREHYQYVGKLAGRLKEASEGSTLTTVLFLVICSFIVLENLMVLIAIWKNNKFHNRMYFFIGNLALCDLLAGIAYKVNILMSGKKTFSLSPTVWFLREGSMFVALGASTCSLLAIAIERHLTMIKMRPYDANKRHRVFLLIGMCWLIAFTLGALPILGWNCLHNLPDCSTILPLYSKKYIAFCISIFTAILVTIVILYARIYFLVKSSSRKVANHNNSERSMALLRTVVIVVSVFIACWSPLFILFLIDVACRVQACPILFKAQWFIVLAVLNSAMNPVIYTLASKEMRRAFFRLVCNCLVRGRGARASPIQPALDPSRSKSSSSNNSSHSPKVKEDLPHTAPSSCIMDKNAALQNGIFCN

Take `CCOC(=O)C1=C(N)OC2=C(C(=O)CCC2)C1c1ccccc1OCC` (stereo unspecified): the EC50 result was “inactive”.
